Results: ChEMBL document CHEMBL4190282, “The Conjugated Double Bond of Coniferyl Aldehyde Is Essential for Heat Shock Factor 1 Mediated Cytotoprotection” (J Nat Prod, 2017)
Calls of active or inactive are those of the source. No cut-off for these calls is given here.

What was measured:
NCI-H460 = experiment: Upregulation of HSF1 protein level in human NCI-H460 cells at 10 to 30 uM after 12 hrs by Western blot analysis; assay type: functional, cell-based
Method in brief: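 NCI-H460 cells treated 12 h at 10 or 30 μM; HSF1, HSP27 and HSP70 detected by Western blot.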

L132 [1] = experiment: Cytoprotective activity against cisplatin-induced caspase3 cleavage in human L-132 cells at 3 uM pretreated for 1 hr followed by cisplatin addition measured after 24 hrs by immunoblotting analysis; assay type: functional, cell-based
Method in brief: (§1)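 Human embryonic lung L132 cells in RPMI with 10% FBS. 1 h pretreatment at 3 μM, then 0.5 μM paclitaxel or 20 μM cisplatin for 24 h, or 10 Gy 137Cs γ-rays (3.81 Gy/min) for 48 h. Cleaved PARP and caspase-3 immunoblotted (ECL); bands normalized to loading control, fold-change vs negative control, ≥3 independent experiments.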

L132 [2] = experiment: Cytoprotective activity against IR-induced PARP cleavage in human L-132 cells at 3 uM pretreated for 1 hr followed by 10 Gy irradiation measured after 48 hrs by immunoblotting analysis; assay type: functional, cell-based; method in brief: as §1
[3] = molecular target: T1, Heat shock factor protein 1 (Mus musculus) (UniProt P38532); experiment: Activation of HSF1 in MEF assessed as protection against paclitaxel-induced PARP cleavage at 3 uM pretreated for 1 hr followed by paclitaxel addition measured after 24 hrs by immunoblotting analysis; assay type: cell-based
T1 sequence (whole entry): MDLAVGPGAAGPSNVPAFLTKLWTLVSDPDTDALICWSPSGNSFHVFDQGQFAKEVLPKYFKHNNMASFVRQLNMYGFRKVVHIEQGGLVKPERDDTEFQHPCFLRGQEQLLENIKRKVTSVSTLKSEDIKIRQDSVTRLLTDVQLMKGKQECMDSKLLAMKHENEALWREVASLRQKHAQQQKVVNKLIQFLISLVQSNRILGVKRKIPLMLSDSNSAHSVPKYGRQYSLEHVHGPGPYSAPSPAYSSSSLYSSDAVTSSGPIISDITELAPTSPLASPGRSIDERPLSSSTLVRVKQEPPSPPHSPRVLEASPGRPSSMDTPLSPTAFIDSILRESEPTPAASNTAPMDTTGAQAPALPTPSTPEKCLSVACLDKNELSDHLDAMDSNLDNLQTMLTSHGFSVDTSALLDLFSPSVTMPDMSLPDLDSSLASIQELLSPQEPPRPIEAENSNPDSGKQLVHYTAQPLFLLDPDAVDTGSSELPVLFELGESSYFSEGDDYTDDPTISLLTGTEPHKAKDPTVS
Method in brief: (§2)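 HSF1+/+ or HSF1−/− MEFs in DMEM with heat-inactivated 10% FBS, nonessential amino acids, glutamine, HEPES, 37 °C, 5% CO2. 1 h pretreatment at 3 μM, then 0.5 μM paclitaxel or 20 μM cisplatin for 24 h, or 10 Gy 137Cs γ-rays (3.81 Gy/min) for 48 h. Cleaved PARP and caspase-3 immunoblotted; bands normalized to loading control, fold-change vs negative control, ≥3 independent experiments.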

[4] = molecular target: T1, Heat shock factor protein 1 (Mus musculus); experiment: Activation of HSF1 in MEF assessed as protection against cisplatin-induced caspase3 cleavage at 3 uM pretreated for 1 hr followed by cisplatin addition measured after 24 hrs by immunoblotting analysis; assay type: cell-based; method in brief: as §2
[5] = molecular target: T1, Heat shock factor protein 1 (Mus musculus); experiment: Activation of HSF1 in MEF assessed as protection against IR-induced caspase3 cleavage at 3 uM pretreated for 1 hr followed by 10 Gy irradiation measured after 48 hrs by immunoblotting analysis; assay type: cell-based; method in brief: as §2
Mus musculus [6] = experiment: Protection against IR-induced mortality in ICR mouse assessed as increase in mean survival days at 5 to 10 mg/kg, ip administered once before and three times after 7 Gy irradiation measured daily for 30 days; assay type: functional, organism-based
Method in brief: (§3)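 Female ICR mice (5–6 weeks, 25–30 g) given 7 Gy whole-body IR; dosed ip at 5 or 10 mg/kg once before and three times after IR, DMSO stock diluted in modified PBS. Survival days and radiation sickness signs checked twice daily; 10 mice per group.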

Mus musculus [7] = experiment: Protection against IR-induced lethargy in ICR mouse at 5 to 10 mg/kg, ip administered once before and three times after 7 Gy irradiation measured daily for 30 days; assay type: functional, organism-based; method in brief: as §3
Mus musculus [8] = experiment: Protection against IR-induced reduction in circulating neutrophils in ICR mouse at 10 mg/kg, ip administered once before and three times after 4.5 Gy irradiation measured after 9 days; assay type: functional, organism-based
Method in brief: (§4)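 Female ICR mice (5–6 weeks) given 4.5 Gy whole-body IR, dosed ip at 10 mg/kg once before and three times after IR; 5 per group, sacrificed day 9. BM cellularity from H&E (hematopoietic cells per 200×200 μm area); peripheral WBC, lymphocytes, neutrophils; Ki67 IHC counted in five fields per femur; relative spleen weight vs control. Means ± SD, Student's t test.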

Mus musculus [9] = experiment: Protection against IR-induced reduction in cellular proliferation in ICR mouse at 10 mg/kg, ip administered once before and three times after 4.5 Gy irradiation measured after 9 days by Ki67 staining-based immunohistochemical analysis; assay type: functional, organism-based; method in brief: as §4
[10] = molecular target: T2, Heat shock factor protein 1 (Homo sapiens) (UniProt Q00613); experiment: Activation of HSF1 in human L132 cells assessed as increase in HSP70 protein levels at 3 uM after 6 to 24 hrs by immunoblotting analysis; assay type: cell-based
T2 sequence (whole entry): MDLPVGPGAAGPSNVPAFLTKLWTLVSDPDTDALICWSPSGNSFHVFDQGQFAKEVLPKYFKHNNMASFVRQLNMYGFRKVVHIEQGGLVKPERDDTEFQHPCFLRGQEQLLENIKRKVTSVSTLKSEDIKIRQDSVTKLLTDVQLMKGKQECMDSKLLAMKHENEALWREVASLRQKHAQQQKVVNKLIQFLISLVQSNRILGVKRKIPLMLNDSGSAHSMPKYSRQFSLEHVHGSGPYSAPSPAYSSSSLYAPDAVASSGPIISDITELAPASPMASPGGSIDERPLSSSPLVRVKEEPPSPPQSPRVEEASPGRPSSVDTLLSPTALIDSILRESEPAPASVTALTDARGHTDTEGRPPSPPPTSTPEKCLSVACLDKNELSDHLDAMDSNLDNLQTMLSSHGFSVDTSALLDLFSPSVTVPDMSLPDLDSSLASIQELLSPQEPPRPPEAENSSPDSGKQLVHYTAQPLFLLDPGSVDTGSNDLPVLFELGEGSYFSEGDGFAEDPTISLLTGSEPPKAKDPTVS
Method in brief: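 L132 cells treated at 3 μM for 12 h, or at various doses for 12 h, or at 3 μM over a time course. Lysates resolved by SDS-PAGE, blotted to nitrocellulose, milk-blocked, primary antibodies 18 h at 4 °C, ECL detection. HSP27, HSP70 and Ser326-phospho-HSF1 bands normalized to loading control; ≥3 independent experiments; celastrol 1 μM positive control.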

L132 [11] = experiment: Cytoprotective activity against IR-induced cell death in human L-132 cells at 3 uM pretreated for 1 hr followed by 10 Gy irradiation measured after 48 hrs by FACS analysis; assay type: functional, cell-based
Method in brief: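 L132 cells in RPMI with 10% FBS. 1 h pretreatment at 3 μM, then 0.5 μM paclitaxel or 20 μM cisplatin for 24 h, or 10 Gy γ-rays for 48 h. Cells trypsinized, washed, stained with propidium iodide and analysed by flow cytometry. Means ± SD of ≥3 independent experiments, fold-change vs negative control.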

Activity [3] | Activity [4] | Activity [5] | Activity [10] | SMILES | Activity (NCI-H460) | Activity (L132 [1]) | Activity (L132 [2]) | Activity (Mus musculus [6]) | Activity (Mus musculus [7]) | Activity (Mus musculus [8]) | Activity (Mus musculus [9]) | Activity (L132 [11])
Active | Active | Active | Active | COc1cc(/C=C/CO)ccc1O [CONIFERYL ALCOHOL] | Active | Active | Active | Active | Active | Active | Active | Active
Active | Active | Active | Active | COc1cc(/C=C/C=O)ccc1O [CONIFERYL ALDEHYDE] | Active | Active | Active | Active | Active | Active | Active | Active
